Assay results as given in ChEMBL document CHEMBL5712908, “A genome-wide RNAi screen reveals essential therapeutic targets of breast cancer stem cells” (2019).
Active and inactive are the calls of the source. No cut-off for these calls is given here.

What was measured:
Breast cancer cell line [1] = experiment: Antitumor activity against human reimplanted CRCM494 negative breast cancer cells orthotopically xenografted in NSG mouse model of PDX assessed as reduction tumor volume at 50 mg/kg, ip 5 out of 7 for 2 weeks by limiting dilation analysis; type: functional, organism-based
In short: (§1)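 After 2 weeks of i.p. treatment (3 mg/kg daily or 50 mg/kg 5 of 7 days), dissociated PDX tumour cells reimplanted into secondary NSG mice at 50, 500 or 5,000 cells. A mouse counted as tumour-bearing once a tumour reached 10 mm. bCSC frequency per 10,000 cells estimated by ELDA; pairwise chi-square test.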

SUM-159-PT [2] = experiment: Anticancer activity against human SUM159 cells assessed as effect on RFP+/BFP+ cell ratio upto 100 uM after 72 hrs by ALDEFLUOR staining based flow cytometric analysis; type: functional
SUM-159-PT [3] = experiment: Induction of apoptosis in human SUM159 cells expressing ALDH upto 100 uM incubated for 72 hrs by ALDEFLUOR/YO-PRO-3/ Hoechst 33342 staining based high content imaging microscopic analysis; type: functional, cell-based
In short: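 SUM159 at 3,000 cells/well on collagen plates, dosed at 6, 24 and 48 h post-seeding; 0.1% DMSO negative control, cisplatin positive control. At 72 h stained 30 min at 37°C with ALDEFLUOR, YO-PRO-3 and Hoechst 33342, then imaged ice-cold. YO-PRO-3-positive nuclei (above untreated signal) counted over total cells, per ALDHbr/ALDH- subpopulation; n = 6.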

SUM-159-PT [4] = experiment: Synergistic anticancer activity against human SUM159 cells assessed as decrease in secondary tumor sphere formation at 62 nM incubated for 72 hrs in presence of salinomycin by Extreme limiting dilution analysis; type: functional
In short: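 72 h adherent pretreatment (Sal/JQ1 62 nM/62 nM; docetaxel added at 2 nM where used), then single cells plated in ultra-low attachment 96-well plates in serum-free mammary epithelium basal medium at 25/10/5/3/2/1 cells/well (18–36 wells/condition). Wells with ≥1 sphere after 10 days scored positive; sphere-forming frequency by ELDA. Secondary spheres from dissociated primary spheres. n = 4; pairwise chi-square.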

SUM-159-PT [5] = experiment: Anticancer activity against human SUM159 cells assessed as decrease in secondary tumor sphere formation incubated for 72 hrs by Extreme limiting dilution analysis; type: functional, cell-based
In short: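 Cells drug-treated in adherent culture for 72 h, then plated as single cells in ultra-low attachment 96-well plates in serum-free mammary epithelium basal medium. Plating at 25/10/5/3/2/1 cells per well, 18–36 wells per condition. Wells with ≥1 sphere after 10 days scored positive. Secondary spheres were made by dissociating primary spheres. Frequency by ELDA; n = 4; pairwise chi-square test.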

Breast cancer cell line [6] = experiment: Synergistic antitumor activity against patient-derived breast cancer cells orthotopically xenografted in NSG mouse model of PDX assessed as reduction in Ki67 cells at 50 mg/kg, ip 5 out of 7 for 2 weeks cotreated with salinomycin by Immunostaining analysis; type: functional, organism-based; details: Homo sapiens
In short: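 Paraffin sections of treated PDX tumours deparaffinised and subjected to antigen retrieval in citrate buffer pH 6. Peroxidase staining with ready-to-use Ki67 or cleaved caspase-3 antibody, DAB substrate, haematoxylin counterstain. Proportion of positive cells quantified; n = 3; t-test.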

SUM-159-PT [7] = experiment: Synergistic anticancer activity against human SUM159 cells assessed as decrease in docetaxel induced ALDHbr cells at 62 nM in presence of salinomycin by LSR2 cytometer analysis; type: functional, cell-based
In short: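 SUM159 or SUM149 cells treated 72 h in adherent conditions; docetaxel combined with other drugs at 2 nM; combination doses chosen from synergy distributions (Sal/JQ1 62 nM/62 nM). ALDEFLUOR staining with DEAB control, flow cytometry on LSR2. n = 8; Student's t-test; mean ± SD.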

Breast cancer cell line [8] = experiment: Antitumor activity against human CRCM404 negative breast cancer cells orthotopically xenografted in NSG mouse model of PDX assessed as reduction ALDHbr cells at 50 mg/kg, ip 5 out of 7 for 2 weeks by LSR2 cytometer analysis; type: functional, organism-based
In short: (§2)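 Chemo-naïve triple-negative PDX cells injected at 100,000 per fat pad, two fat pads per NSG mouse. At ~80 mm³ tumours, mice received i.p. 3 mg/kg daily for 14 days or 50 mg/kg 5 of 7 days for 2 weeks; placebo was DMSO/HPCD 10% (1:9). Five mice (10 tumours) per group. Tumour growth monitored; after 2 weeks tumours dissociated, mouse cells excluded via anti-H2Kd, ALDHbr measured by ALDEFLUOR flow cytometry and normalised to vehicle.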

Breast cancer cell line [9] = experiment: Antitumor activity against human CRCM494 negative breast cancer cells orthotopically xenografted in NSG mouse model of PDX assessed as reduction in tumor volume at 50 mg/kg, ip 5 out of 7 for 2 weeks; type: functional, organism-based; in short: as §2
Breast cancer cell line [10] = experiment: Synergistic antitumor activity against human CRCM404 negative breast cancer cells orthotopically xenografted in NSG mouse model of PDX assessed as reduction ALDHbr cells at 50 mg/kg, ip 5 out of 7 for 2 weeks cotreated with salinomycin by LSR2 cytometer analysis; type: functional
Breast cancer cell line [11] = experiment: Synergistic antitumor activity against human CRCM434 negative breast cancer cells xenografted in NSG mouse model of PDX assessed as reduction metastasis formation in liver at 50 mg/kg, ip 5 out of 7 for 2 weeks cotreated with salinomycin; type: functional, organism-based
In short: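 Luciferase-expressing PDX cells sorted H2Kd⁻ and viable, 100,000 in 100 μl PBS injected in NSG tail vein. From the next day, salinomycin 3 mg/kg i.p. daily and/or JQ1 50 mg/kg i.p. 5 of 7 days for 2 weeks. Lungs and liver imaged by bioluminescence after i.p. luciferin 30 mg/kg; normalised photon flux; 10 mice/group; Wilcoxon test.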

Breast cancer cell line [12] = experiment: Antitumor activity against human reimplanted CRCM404 negative breast cancer cells orthotopically xenografted in NSG mouse model of PDX assessed as reduction tumor volume at 50 mg/kg, ip 5 out of 7 for 2 weeks by limiting dilation analysis; type: functional, organism-based; in short: as §1
Breast cancer cell line [13] = experiment: Synergistic antitumor activity against human CRCM494 negative breast cancer cells orthotopically xenografted in NSG mouse model of PDX assessed as reduction ALDHbr cells at 50 mg/kg, ip 5 out of 7 for 2 weeks cotreated with salinomycin by LSR2 cytometer analysis; type: functional
Breast cancer cell line [14] = experiment: Synergistic antitumor activity against human CRCM404 negative breast cancer cells orthotopically xenografted in NSG mouse model of PDX assessed as reduction in tumor volume at 50 mg/kg, ip 5 out of 7 for 2 weeks cotreated with salinomycin; type: functional, organism-based
In short: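 Orthotopic PDX in NSG mice, 100,000 cells per fat pad, two pads per mouse; treatment from ~80 mm³ tumours with salinomycin i.p. 3 mg/kg daily 14 days, JQ1 i.p. 50 mg/kg 5 of 7 days for 2 weeks, or combination, against placebo DMSO/HPCD 10% (1:9). Tumour growth monitored; n = 10 tumours per group.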

Breast cancer cell line [15] = experiment: Synergistic antitumor activity against human reimplanted CRCM494 negative breast cancer cells orthotopically xenografted in NSG mouse model of PDX assessed as reduction tumor volume at 50 mg/kg, ip 5 out of 7 for 2 weeks cotreated with salinomycin by limiting dilation analysis; type: functional, organism-based
Breast cancer cell line [16] = experiment: Synergistic antitumor activity against human reimplanted CRCM404 negative breast cancer cells orthotopically xenografted in NSG mouse model of PDX assessed as reduction tumor volume at 50 mg/kg, ip 5 out of 7 for 2 weeks cotreated with salinomycin by limiting dilation analysis; type: functional, organism-based

## Cc1sc2c(c1C)C(c1ccc(Cl)cc1)=N[C@@H](CC(=O)OC(C)(C)C)c1nnc(C)n1-2
Breast cancer cell line [1]
  Activity: Active
SUM-159-PT [2]
  Activity: inactive
SUM-159-PT [3]
  Activity: Active
SUM-159-PT [4]
  fold change (FC): 5.4
SUM-159-PT [5]
  Activity: Active
Breast cancer cell line [6]
  Activity: Active
SUM-159-PT [7]
  Activity: Active
Breast cancer cell line [8]
  Activity: Active
Breast cancer cell line [9]
  Activity: Active
Breast cancer cell line [10]
  fold change (FC): 2
Breast cancer cell line [11]
  Activity: Active
Breast cancer cell line [12]
  Activity: Active
Breast cancer cell line [13]
  fold change (FC): 2
Breast cancer cell line [14]
  Activity: Active
Breast cancer cell line [15]
  Activity: Active
Breast cancer cell line [16]
  Activity: Active
